RBBP9 inh = blocks human serine hydrolase RBBP9 | O75884 | 220,000 tested, 0.2% active | inhibition, % at 7.94 µM | AID 1515 | recombinant RBBP9, FP-Rh probe fluorescence polarization;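 active = inhibition above the campaign mean of all tested compounds plus 3 SD, cut at about 14% in these data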
Target sequence (O75884 whole entry, looked up): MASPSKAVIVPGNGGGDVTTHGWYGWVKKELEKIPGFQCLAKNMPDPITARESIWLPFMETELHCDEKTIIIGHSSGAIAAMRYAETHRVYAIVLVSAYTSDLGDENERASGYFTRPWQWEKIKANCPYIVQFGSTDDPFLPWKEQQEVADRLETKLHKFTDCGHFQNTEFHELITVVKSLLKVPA
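Test system – recombinant human RBBP9 · Input – RBBP9 2.5 µM in dispensing solution, pre-mixing · Medium – Tris buffer pH 8.0, NaCl, Pluronic · Schedule – preincubation 30 min plus labeling 45 min at 25 °C · Measured by – fluorescence polarization · Measure – % inhibition · Controls – DMSO and no-protein wells · Replicates – one well per compound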
WT yeast gro inh = growth inhibition of WT yeast, mitochondrial fusion screen; mitochondrial fusion phenotypic screen, WT strain; AID 1362; 190,000 tested, 2.1% active; inhibition, % at 10 µM; in the data active = inhibition above about 58%; tested in S. cerevisiae
EBV gp42 inh = EBV gp42 inhibition | Q1HVG2 | Fluorescence polarization binding assay, mP read-out | inhibition, % (tested at 21.74 µM) | 220,000 tested, 0.42% active; in the data active = inhibition above about 50%
eIF4E-4G inh = eIF4E/eIF4G interaction inhibition in translation initiation; TR-FRET eIF4E-eIF4GI(517-606) binding, 2 h; AID 782; 220,000 tested, 0.37% active; inhibition, % at 21.7 µM
p47phox inh = p47phox (human) inhibition. P14598. p47phox/p22phox peptide binding, fluorescence polarization, 2 h. inhibition, % at 24.7 µM. 220,000 tested, 0.53% active. AID 1274
14-3-3 Bad PPI = disrupts binding of bovine 14-3-3 zeta to phospho-Bad peptide; TR-FRET 14-3-3zeta/Dy647-pBad peptide displacement, 1 h; inhibition, % at 21.7 µM; AID 781; 220,000 tested, 0.71% active;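 active = inhibition above about 70%, limit read from the data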
Target sequence (P63103 whole entry, looked up): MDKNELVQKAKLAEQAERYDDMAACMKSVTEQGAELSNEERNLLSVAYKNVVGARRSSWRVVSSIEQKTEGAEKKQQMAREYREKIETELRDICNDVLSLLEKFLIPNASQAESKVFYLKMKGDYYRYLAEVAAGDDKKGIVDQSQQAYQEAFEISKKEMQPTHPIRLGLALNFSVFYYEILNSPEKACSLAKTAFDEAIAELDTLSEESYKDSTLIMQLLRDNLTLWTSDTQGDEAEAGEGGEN
Each line names hits and unclear results; the compound was inactive in the other large screens; [ ] = dose if it differs, or a comment. Most compounds without a hit are left out; they make up all but 3.7% or so of the library.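 Rule for the calls, unless noted: active = inhibition above about 30% (limit read from the data); inactive = the rest.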

COC(=O)Cn1ncn2cccc2c1=O	none
CC(=O)C1=C(O)C(=O)N(c2cccnc2)C1c1ccc(Cl)cc1 (stereo not drawn)	14-3-3 Bad PPI 83
COC(=O)[C@H](Cc1ccccc1)NC(=O)O[C@@H]1C(=O)c2cc(OC)ccc2O[C@H]1c1ccc(OC)c(Br)c1	none
CCOC(=O)C1CCN(Cc2ccc(F)c(Br)c2)CC1	none
CCc1ccc(NC(=O)C(=S)NC2CCCCC2)cc1	none
O=[N+]([O-])c1ccccc1N/N=C/c1cccc(O)c1O	none (no result: WT yeast gro inh)
Cc1cc(C(=O)N2CCCC(C(=O)c3cc(F)ccc3F)C2)c(C)o1 (stereo not drawn)	none
Cc1cc(C)cc(-n2c(C)cc(/C=N/NC(=O)CN(c3c(C)cccc3C)S(C)(=O)=O)c2C)c1	WT yeast gro inh 60
O=C(COc1c(Br)cc(Br)c2cccnc12)N1CCc2ccccc2C1	WT yeast gro inh 65
Cn1c(=O)n(C)c2cc([N+](=O)[O-])c(N3CCN(S(=O)(=O)c4ccc(C(C)(C)C)cc4)CC3)cc21	WT yeast gro inh 73.9
CCOC(=O)c1c(NC(=O)CN2C(=O)CN(C)C2=O)sc(C)c1C	none
O=C(NCC1CCCO1)C1CCCCN1S(=O)(=O)c1ccc(F)cc1 (stereo not drawn)	p47phox inh 36.0 (no result: eIF4E-4G inh, 14-3-3 Bad PPI)
S=C(NCCCc1ccccc1)Nc1ccccc1Cl	WT yeast gro inh 67.6
CCCCC(=O)Nc1nnc(CCOC)s1	none
Cn1c(=O)c2c(nc(NN=C3CCCC3)n2C)n(C)c1=O	none (no result: WT yeast gro inh)
CN(C1CCCCC1)S(=O)(=O)c1ccc2[nH]c(=O)oc2c1	none (no result: WT yeast gro inh)
O=C(c1ccc(Cl)cc1)c1cnc(-c2ccccc2)s1	none
CCNC1=C(Cl)C(=O)c2ccccc2C1=O	none
CCOC(=O)Cn1c(C)[n+](CC(=O)c2ccccc2)c2ccccc21	none (no result: WT yeast gro inh)
Cc1cc(C)nc(N2CCCC(CCC(=O)NCc3ccc(F)c(F)c3)C2)n1 (stereo not drawn)	none
CCC(C(=O)OCC(=O)Nc1ccc(SC(F)F)cc1)c1ccccc1 (stereo not drawn)	WT yeast gro inh 73
COc1cccc(F)c1C(=O)NC(=O)Nc1ccc2nc(C)oc2c1	none (no result: WT yeast gro inh)
Cc1cc(Cl)ccc1N=c1ssnc1Cl	eIF4E-4G inh 47.6
CCCCCCCCNC(C)C(O)c1ccc(SC(C)C)cc1 (stereo not drawn)	WT yeast gro inh 98
O=C(NCc1ccco1)/C(=C/c1cccnc1)NC(=O)c1cccc(Br)c1	14-3-3 Bad PPI 77.1[fluorescence artefact?]
COC(=O)C1=C(C)NC(=O)CC1c1cccc(Cl)c1Cl (stereo not drawn)	none
CCN1CCc2c(sc(NC(=S)NC(=O)c3ccco3)c2C(N)=O)C1	none (no result: WT yeast gro inh)
C/C(=N\N(Cc1ccccc1)c1ccccc1)c1ccncc1	none
COc1ccc(-c2ncncc2-c2ccc(Cl)cc2)c(O)c1	eIF4E-4G inh 83 (no result: WT yeast gro inh)
Cc1cc(C)c2nc(/N=C(\N)NC(=O)Nc3ccccc3)nc(C)c2c1	WT yeast gro inh 58
O=C(OCc1ccccc1)/C(=C/c1ccc(Cl)cc1)NC(=O)c1ccccc1Cl	14-3-3 Bad PPI 80.1
CCNC(=O)NCc1c(C)c(C)n(Cc2ccccc2)c1-n1cccc1	none
COCCNC(=O)C1CC(c2cccc(F)c2)=NO1 (stereo not drawn)	eIF4E-4G inh 60 (no result: RBBP9 inh, WT yeast gro inh)
COC(=O)c1ccc(OS(=O)(=O)N(C)C)cc1	none
O=C(CSc1nc(-c2ccccc2)nc2c1Cc1ccccc1O2)Nc1ccc(C(=O)O)cc1	EBV gp42 inh 86.8, eIF4E-4G inh 60.1, 14-3-3 Bad PPI 94.3
Cc1ccc(NC(=S)N2CCC(c3ccccc3)C2)c(Cl)c1 (stereo not drawn)	none (no result: p47phox inh)
C=CCNc1nc(Nc2ccc([N+](=O)[O-])cc2)nc(N2CCCC2)n1	none
Cc1nc(NC(=O)c2ccc(-c3cc4ccccc4oc3=O)cc2)ccc1Br	none
CCCC12CN3CCN(CC(C3)/C1=N\NC(=O)c1ccc(C(C)(C)C)cc1)C2	WT yeast gro inh 97.8
CCOC(=O)C1CCN(Cc2ccc(F)cc2F)CC1	14-3-3 Bad PPI 76.5
CCN(CC)C(=O)CSc1ncccc1-c1nc2ccccc2[nH]1	none
COc1ccccc1Cn1c(/C=C/c2ccccc2)nc2ccccc21	WT yeast gro inh 79
NNC(=O)c1ccc2nc(-c3ccc(Br)cc3)cn2c1	WT yeast gro inh 71
COc1cccc2cc(C(=O)NNC(=O)c3ccc(Br)cc3)c(=O)oc12	p47phox inh 37.2
COc1cccc(Nc2nc(-c3cccc(N4C(=O)c5ccccc5C4=O)c3)cs2)c1	14-3-3 Bad PPI 84
CN(C)c1cccc(C(=O)OCc2cc(=O)oc3cc(O)ccc23)c1	EBV gp42 inh 51.7
CCOC(=O)C1=C(Cc2ccc(OC)cc2)C(=O)c2ccccc2C1=O	p47phox inh 92.7
CC(C)CCn1c(N2CCN(c3cccc(Cl)c3)CC2)nc2c1c(=O)[nH]c(=O)n2C	WT yeast gro inh 62
CC(C)c1ccc(NS(=O)(=O)c2ccc3[nH]cc(C(=O)N4CCC(C(N)=O)CC4)c(=O)c3c2)cc1	14-3-3 Bad PPI 96[fluorescence artefact?]
